According to ChEMBL document CHEMBL1142420, “Synthesis and DNA-cleaving activity of lactenediynes conjugated with DNA-complexing moieties” (2008):

Key:
[1] = tested on: NCI-H226; assay: Cytotoxicity against human NCI-H226 cells after 48 hrs by SRB assay; format: functional; settings: NCI-H226, 48 h
Method in brief: (§1)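 Run at NCI: cell lines exposed 48 h to a range of concentrations, with untreated controls under identical conditions. Growth measured by sulforhodamine B staining with colorimetric read-out. Percent growth computed from test, time-zero and control absorbances. GI50, TGI and LC50 read from PG versus log10 molar concentration as the concentrations giving PG = 50, 0 and -50.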

[2] = tested on: IGROV-1; assay: Cytotoxicity against human IGROV1 cells after 48 hrs by SRB assay; format: functional; settings: IGROV-1, 48 h; method in brief: as §1
[3] = tested on: SNB-75; assay: Cytotoxicity against human SNB75 cells after 48 hrs by SRB assay; format: functional; settings: SNB-75, 48 h; method in brief: as §1
[4] = tested on: M14; assay: Cytotoxicity against human M14 cells after 48 hrs by SRB assay; format: functional; settings: M14, 48 h; method in brief: as §1
[5] = tested on: RXF 393; assay: Cytotoxicity against human […] cells after 48 hrs by SRB assay; format: functional; settings: RXF 393, 48 h; method in brief: as §1
[6] = tested on: UO-31; assay: Cytotoxicity against human UO31 cells after 48 hrs by SRB assay; format: functional; settings: UO-31, 48 h; method in brief: as §1
[7] = tested on: NCI-H460; assay: Cytotoxicity against human NCI-H460 cells after 48 hrs by SRB assay; format: functional; settings: NCI-H460, 48 h; method in brief: as §1
[8] = tested on: SW-620; assay: Cytotoxicity against human SW620 cells after 48 hrs by SRB assay; format: functional; settings: SW-620, 48 h; method in brief: as §1
[9] = tested on: MDA-MB-435; assay: Cytotoxicity against human MDA-MB-435 cells after 48 hrs by SRB assay; format: functional; settings: MDA-MB-435, 48 h; method in brief: as §1
[10] = tested on: Escherichia coli; assay: Induction of plasmid pBR322 DNA cleavage assessed as concentration required to cleave 50% of DNA after 24 hrs by gel electrophoresis
Method in brief: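 Supercoiled pBR322 (90% form I) diluted to 50 µg/mL (75 µM/bp) in pH 7.5 Tris 40 mM/EDTA 4 mM. Incubated 24 h at 37 °C, then run on agarose gel with ethidium bromide and viewed at 302 nm. Form I versus II+III quantified by densitometry after subtracting form II present in the control.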

[11] = tested on: HT-29; assay: Cytotoxicity against human HT29 cells after 48 hrs by SRB assay; format: functional; settings: HT-29, 48 h; method in brief: as §1
[12] = tested on: NCI-H23; assay: Cytotoxicity against human NCI-H23 cells after 48 hrs by SRB assay; format: functional; settings: NCI-H23, 48 h, read-out: Log LC50 (the source's name) (converted)
Method in brief: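 Run at NCI: cells exposed 48 h to a range of concentrations, with untreated controls under identical conditions. Growth measured by sulforhodamine B staining with colorimetric read-out. Percent growth (PG) calculated from absorbance at 48 h with drug, at time zero, and at 48 h without drug. Log molar concentration plotted against PG; GI50 at PG = 50, TGI at PG = 0, LC50 at PG = −50.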

[13] = tested on: SF-295; assay: Cytotoxicity against human SF295 cells after 48 hrs by SRB assay; format: functional; settings: SF-295, 48 h; method in brief: as §1
[14] = tested on: DU-145; assay: Cytotoxicity against human DU145 cells after 48 hrs by SRB assay; format: functional; settings: DU-145, 48 h; method in brief: as §1
[15] = tested on: KM12; assay: Cytotoxicity against human KM12 cells after 48 hrs by SRB assay; format: functional; settings: KM12, 48 h; method in brief: as §1
[16] = tested on: UACC-62; assay: Cytotoxicity against human UACC62 cells after 48 hrs by SRB assay; format: functional; settings: UACC-62, 48 h; method in brief: as §1
[17] = tested on: NCI-H322M; assay: Cytotoxicity against human NCI-H322M cells after 48 hrs by SRB assay; format: functional; method in brief: as §1
[18] = tested on: HCT-15; assay: Cytotoxicity against human HCT15 cells after 48 hrs by SRB assay; format: functional; settings: HCT-15, 48 h; method in brief: as §1
[19] = tested on: OVCAR-3; assay: Cytotoxicity against human OVCAR-3 cells after 48 hrs by SRB assay; format: functional; settings: OVCAR-3, 48 h; method in brief: as §1
[20] = read-out: Log LC50 (the source's name) (converted)

Which GI50 [1] does the source give for `CC(=O)O[C@@H]1C#C/C=C\C#CC[C@H]2C(=O)N(C(=O)OC(C)(C)C)[C@H]12` here?
The GI50 was 39.8 µM.

What about the GI50 [2] of the same compound?
The GI50 was 19.5 µM.

And the CC50 [2, 20]?
The CC50 was > 100 µM.

And the TGI ([2]; read-out: Log TGI (converted))?
Its TGI is > 100 µM.

And the GI50 [3]?
The GI50 was 38 µM.

And the CC50 [3, 20]?
Its CC50 is > 100 µM.

And the TGI ([3]; read-out: Log TGI (converted))?
The TGI was > 100 µM.

And the GI50 [4]?
The GI50 was 39.8 µM.

What about the CC50 [4, 20] of the same compound?
Its CC50 is > 100 µM.

What about the TGI ([4]; read-out: Log TGI (converted)) of the same compound?
The TGI was > 100 µM.

And the GI50 [5]?
The GI50 was 20.4 µM.

And the CC50 [5, 20]?
Its CC50 is > 100 µM.

What about the TGI ([5]; read-out: Log TGI (converted)) of the same compound?
Its TGI is 69.2 µM.

What about the GI50 [6] of the same compound?
Its GI50 is 5.89 µM.

And the CC50 [6, 20]?
The CC50 was > 100 µM.

And the TGI ([6]; read-out: Log TGI (converted))?
Its TGI is > 100 µM.

And the GI50 [7]?
Its GI50 is 0.0933 µM.

And the CC50 [7, 20]?
Its CC50 is > 100 µM.

And the TGI ([7]; read-out: Log TGI (converted))?
Its TGI is > 100 µM.

What about the GI50 [8] of the same compound?
Its GI50 is 13.5 µM.

What about the CC50 [8, 20] of the same compound?
The CC50 was > 100 µM.

And the TGI ([8]; read-out: Log TGI (converted))?
The TGI was > 100 µM.

And the GI50 [9]?
Its GI50 is > 100 µM.

And the CC50 [9, 20]?
The CC50 was > 100 µM.

What about the TGI ([9]; read-out: Log TGI (converted)) of the same compound?
The TGI was > 100 µM.

And the CS50 [10]?
The CS50 was 40 µM.

What about the GI50 [11] of the same compound?
Its GI50 is > 100 µM.

What about the CC50 [11, 20] of the same compound?
The CC50 was > 100 µM.

What about the TGI ([11]; read-out: Log TGI (converted)) of the same compound?
Its TGI is > 100 µM.

And the CC50 [12]?
The CC50 was > 100 µM.

What about the GI50 [13] of the same compound?
The GI50 was 30.9 µM.

What about the CC50 [13, 20] of the same compound?
Its CC50 is > 100 µM.

And the TGI ([13]; read-out: Log TGI (converted))?
Its TGI is > 100 µM.

What about the GI50 [14] of the same compound?
Its GI50 is 16.2 µM.

And the CC50 [14, 20]?
Its CC50 is > 100 µM.

And the TGI ([14]; read-out: Log TGI (converted))?
The TGI was 56.2 µM.

And the GI50 [15]?
The GI50 was > 100 µM.

And the CC50 [15, 20]?
Its CC50 is > 100 µM.

And the TGI ([15]; read-out: Log TGI (converted))?
Its TGI is > 100 µM.

And the GI50 [16]?
Its GI50 is 21.4 µM.

And the CC50 [16, 20]?
Its CC50 is > 100 µM.

And the TGI ([16]; read-out: Log TGI (converted))?
The TGI was > 100 µM.

What about the GI50 [17] of the same compound?
The GI50 was > 100 µM.

What about the CC50 [17, 20] of the same compound?
Its CC50 is > 100 µM.

What about the TGI ([17]; read-out: Log TGI (converted)) of the same compound?
Its TGI is > 100 µM.

What about the CC50 [18, 20] of the same compound?
The CC50 was > 100 µM.

What about the TGI ([18]; read-out: Log TGI (converted)) of the same compound?
The TGI was > 100 µM.

And the GI50 ([18]; read-out: pGI50 (converted))?
The GI50 was 40.7 µM.

What about the GI50 [19] of the same compound?
The GI50 was 61.7 µM.

And the CC50 [19, 20]?
The CC50 was > 100 µM.

And the TGI ([19]; read-out: Log TGI (converted))?
The TGI was > 100 µM.
